Experimental data: ChEMBL document CHEMBL3232764, “Influence of the adamantyl moiety on the activity of biphenylacrylohydroxamic acid-based HDAC inhibitors” (Eur J Med Chem, 2014)

What was measured:
Histone deacetylase 5 = Histone deacetylase 5 (Homo sapiens, UniProt Q9UQL6); experiment: Inhibition of human HDAC5 using fluorogenic tetrapeptide RHKKAc as substrate
Histone deacetylase 1 = Histone deacetylase 1 (Homo sapiens, UniProt Q13547); experiment: Inhibition of human HDAC1 using fluorogenic tetrapeptide RHKKAc as substrate
Histone deacetylase 4 = Histone deacetylase 4 (Homo sapiens, UniProt P56524); experiment: Inhibition of human HDAC4 using fluorogenic tetrapeptide RHKKAc as substrate
[1] = target: T1, Protein deacetylase HDAC6 (Homo sapiens, UniProt Q9UBN7); experiment: Inhibition of human HDAC6 using fluorogenic tetrapeptide RHKKAc as substrate
T1 sequence (Q9UBN7 whole entry): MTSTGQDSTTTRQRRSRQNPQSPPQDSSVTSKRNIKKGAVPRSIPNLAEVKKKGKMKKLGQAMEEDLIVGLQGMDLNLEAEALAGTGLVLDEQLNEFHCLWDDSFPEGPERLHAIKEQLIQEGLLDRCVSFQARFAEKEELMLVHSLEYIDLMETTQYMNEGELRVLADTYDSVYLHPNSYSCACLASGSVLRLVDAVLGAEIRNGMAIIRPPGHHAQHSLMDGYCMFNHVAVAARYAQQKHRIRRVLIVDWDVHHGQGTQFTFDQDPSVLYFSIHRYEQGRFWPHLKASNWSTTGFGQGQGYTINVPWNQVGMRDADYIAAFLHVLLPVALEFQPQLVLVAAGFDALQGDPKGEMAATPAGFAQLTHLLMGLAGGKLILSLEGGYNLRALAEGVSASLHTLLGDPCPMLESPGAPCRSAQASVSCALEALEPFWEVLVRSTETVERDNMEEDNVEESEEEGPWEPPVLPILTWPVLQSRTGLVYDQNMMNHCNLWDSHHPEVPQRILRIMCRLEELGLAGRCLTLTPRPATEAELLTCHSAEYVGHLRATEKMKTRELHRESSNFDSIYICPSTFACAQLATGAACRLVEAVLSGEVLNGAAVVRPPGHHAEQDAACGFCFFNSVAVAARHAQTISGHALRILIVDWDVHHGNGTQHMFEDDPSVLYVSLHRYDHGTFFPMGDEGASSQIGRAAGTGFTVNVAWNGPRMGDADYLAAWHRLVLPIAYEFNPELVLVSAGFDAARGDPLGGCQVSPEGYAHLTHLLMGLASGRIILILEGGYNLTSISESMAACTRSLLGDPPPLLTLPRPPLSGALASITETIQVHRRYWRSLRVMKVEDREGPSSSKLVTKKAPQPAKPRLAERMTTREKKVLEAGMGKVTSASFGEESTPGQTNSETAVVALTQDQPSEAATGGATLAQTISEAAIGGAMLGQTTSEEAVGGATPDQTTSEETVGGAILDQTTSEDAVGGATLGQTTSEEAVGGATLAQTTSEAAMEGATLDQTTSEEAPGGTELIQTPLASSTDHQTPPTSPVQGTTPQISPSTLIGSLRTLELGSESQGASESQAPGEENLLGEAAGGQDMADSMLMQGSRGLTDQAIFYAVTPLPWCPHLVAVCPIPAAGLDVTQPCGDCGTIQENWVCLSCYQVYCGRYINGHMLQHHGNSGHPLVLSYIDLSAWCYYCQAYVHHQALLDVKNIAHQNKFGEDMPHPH

Histone deacetylase 3 = Histone deacetylase 3 (Homo sapiens, UniProt O15379)
IGROV-1 = experiment: Induction of apoptosis in human IGROV1 cells at IC80 after 72 hrs by TUNEL and flow cytometry analysis (reference value: 4%); type: functional
Histone deacetylase 11 = target: T2, Histone deacetylase 11 (Homo sapiens, UniProt Q96DB2); experiment: Inhibition of human HDAC11 using fluorogenic tetrapeptide RHKKAc as substrate
T2 sequence (Q96DB2 whole entry): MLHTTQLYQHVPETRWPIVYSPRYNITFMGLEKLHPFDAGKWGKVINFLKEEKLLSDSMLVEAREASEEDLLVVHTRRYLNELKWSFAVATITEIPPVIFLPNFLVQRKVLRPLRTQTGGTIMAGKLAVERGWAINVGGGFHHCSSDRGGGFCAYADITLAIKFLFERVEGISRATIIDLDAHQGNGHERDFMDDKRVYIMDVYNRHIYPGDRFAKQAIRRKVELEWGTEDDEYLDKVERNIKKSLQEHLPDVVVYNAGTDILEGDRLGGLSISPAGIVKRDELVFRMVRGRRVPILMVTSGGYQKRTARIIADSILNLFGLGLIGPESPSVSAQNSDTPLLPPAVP

HCT-116 = experiment: Antiproliferative activity against human HCT116 cells assessed as growth inhibition after 72 hrs; type: functional, cell-based; details: HCT-116, 72 h
Summary of the method: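 Log-phase cells seeded in duplicate in 6-well plates; drug added 24 h after seeding. Cells harvested 72 h after drug exposure and counted with a cell counter. IC50 = drug concentration giving 50% reduction in cell number versus untreated control.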

Histone deacetylase 8 = target: T3, Histone deacetylase 8 (Homo sapiens, UniProt Q9BY41); experiment: Inhibition of human HDAC8 using fluorogenic tetrapeptide RHKKAc as substrate
T3 sequence (Q9BY41 whole entry): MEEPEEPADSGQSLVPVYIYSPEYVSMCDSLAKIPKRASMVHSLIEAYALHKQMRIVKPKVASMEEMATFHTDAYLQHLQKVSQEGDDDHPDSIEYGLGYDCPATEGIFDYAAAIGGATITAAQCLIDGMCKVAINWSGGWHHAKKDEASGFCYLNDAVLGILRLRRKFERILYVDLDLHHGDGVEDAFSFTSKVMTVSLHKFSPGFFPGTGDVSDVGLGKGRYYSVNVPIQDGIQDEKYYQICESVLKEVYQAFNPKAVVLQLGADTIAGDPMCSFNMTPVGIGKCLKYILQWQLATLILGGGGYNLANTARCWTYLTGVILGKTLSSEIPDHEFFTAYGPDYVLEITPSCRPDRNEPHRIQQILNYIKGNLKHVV

Histone deacetylase 9 = Histone deacetylase 9 (Homo sapiens, UniProt Q9UKV0); experiment: Inhibition of human HDAC9 using fluorogenic tetrapeptide RHKKAc as substrate
Sequence of Histone deacetylase 9 (Q9UKV0 whole entry): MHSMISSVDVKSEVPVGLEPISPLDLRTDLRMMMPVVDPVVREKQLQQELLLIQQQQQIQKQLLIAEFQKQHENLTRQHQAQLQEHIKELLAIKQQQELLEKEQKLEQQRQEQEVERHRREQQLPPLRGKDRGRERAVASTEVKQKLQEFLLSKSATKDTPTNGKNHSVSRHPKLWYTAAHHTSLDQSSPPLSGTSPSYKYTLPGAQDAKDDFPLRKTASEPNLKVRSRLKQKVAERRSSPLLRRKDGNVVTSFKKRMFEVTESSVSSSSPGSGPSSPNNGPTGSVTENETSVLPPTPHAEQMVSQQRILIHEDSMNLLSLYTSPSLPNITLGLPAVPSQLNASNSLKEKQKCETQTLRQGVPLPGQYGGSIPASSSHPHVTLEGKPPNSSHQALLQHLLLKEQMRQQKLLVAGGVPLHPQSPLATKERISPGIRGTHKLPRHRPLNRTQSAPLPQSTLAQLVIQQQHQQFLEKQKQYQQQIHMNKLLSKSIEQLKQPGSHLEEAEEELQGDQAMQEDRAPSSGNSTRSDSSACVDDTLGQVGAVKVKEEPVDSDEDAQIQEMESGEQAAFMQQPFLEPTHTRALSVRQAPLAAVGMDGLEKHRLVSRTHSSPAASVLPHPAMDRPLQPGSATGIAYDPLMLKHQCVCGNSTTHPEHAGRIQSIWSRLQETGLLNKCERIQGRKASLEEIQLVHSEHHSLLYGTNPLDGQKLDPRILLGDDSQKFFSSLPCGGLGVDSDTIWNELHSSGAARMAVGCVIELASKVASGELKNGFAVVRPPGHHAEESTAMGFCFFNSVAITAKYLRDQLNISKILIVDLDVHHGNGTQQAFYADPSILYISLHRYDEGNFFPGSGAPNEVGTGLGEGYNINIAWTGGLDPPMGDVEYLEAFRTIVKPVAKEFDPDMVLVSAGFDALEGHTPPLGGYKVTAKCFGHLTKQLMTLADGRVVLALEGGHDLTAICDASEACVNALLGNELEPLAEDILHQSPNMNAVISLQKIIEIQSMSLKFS

Sequence of Histone deacetylase 4 (P56524 whole entry): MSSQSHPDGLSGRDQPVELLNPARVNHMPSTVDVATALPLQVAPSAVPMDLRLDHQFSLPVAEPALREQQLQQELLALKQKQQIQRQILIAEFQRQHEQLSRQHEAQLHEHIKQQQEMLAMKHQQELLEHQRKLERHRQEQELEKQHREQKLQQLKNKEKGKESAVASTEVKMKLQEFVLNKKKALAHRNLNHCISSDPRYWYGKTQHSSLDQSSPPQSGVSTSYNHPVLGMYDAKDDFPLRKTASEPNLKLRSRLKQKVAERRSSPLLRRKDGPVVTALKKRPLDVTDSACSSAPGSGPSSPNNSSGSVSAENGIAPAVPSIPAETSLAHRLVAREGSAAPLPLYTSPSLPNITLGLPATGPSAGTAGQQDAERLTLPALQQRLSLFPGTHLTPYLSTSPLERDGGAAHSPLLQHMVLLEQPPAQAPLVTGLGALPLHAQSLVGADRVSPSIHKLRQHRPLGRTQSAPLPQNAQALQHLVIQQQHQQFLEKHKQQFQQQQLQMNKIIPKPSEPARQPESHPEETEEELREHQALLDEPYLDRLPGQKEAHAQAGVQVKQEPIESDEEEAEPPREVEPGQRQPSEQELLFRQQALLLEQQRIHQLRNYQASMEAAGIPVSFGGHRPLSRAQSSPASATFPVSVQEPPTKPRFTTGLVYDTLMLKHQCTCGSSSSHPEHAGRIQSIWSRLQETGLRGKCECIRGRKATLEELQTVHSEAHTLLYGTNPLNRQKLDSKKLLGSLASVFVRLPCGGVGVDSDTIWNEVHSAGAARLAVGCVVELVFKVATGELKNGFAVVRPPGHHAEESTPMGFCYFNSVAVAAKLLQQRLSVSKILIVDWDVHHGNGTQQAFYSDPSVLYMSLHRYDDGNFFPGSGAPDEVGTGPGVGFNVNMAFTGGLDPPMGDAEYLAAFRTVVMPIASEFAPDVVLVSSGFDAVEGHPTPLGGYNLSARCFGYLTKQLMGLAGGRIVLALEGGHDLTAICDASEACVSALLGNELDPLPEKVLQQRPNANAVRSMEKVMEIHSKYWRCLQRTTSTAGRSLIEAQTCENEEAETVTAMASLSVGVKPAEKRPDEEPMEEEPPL
Sequence of Histone deacetylase 5 (Q9UQL6 whole entry): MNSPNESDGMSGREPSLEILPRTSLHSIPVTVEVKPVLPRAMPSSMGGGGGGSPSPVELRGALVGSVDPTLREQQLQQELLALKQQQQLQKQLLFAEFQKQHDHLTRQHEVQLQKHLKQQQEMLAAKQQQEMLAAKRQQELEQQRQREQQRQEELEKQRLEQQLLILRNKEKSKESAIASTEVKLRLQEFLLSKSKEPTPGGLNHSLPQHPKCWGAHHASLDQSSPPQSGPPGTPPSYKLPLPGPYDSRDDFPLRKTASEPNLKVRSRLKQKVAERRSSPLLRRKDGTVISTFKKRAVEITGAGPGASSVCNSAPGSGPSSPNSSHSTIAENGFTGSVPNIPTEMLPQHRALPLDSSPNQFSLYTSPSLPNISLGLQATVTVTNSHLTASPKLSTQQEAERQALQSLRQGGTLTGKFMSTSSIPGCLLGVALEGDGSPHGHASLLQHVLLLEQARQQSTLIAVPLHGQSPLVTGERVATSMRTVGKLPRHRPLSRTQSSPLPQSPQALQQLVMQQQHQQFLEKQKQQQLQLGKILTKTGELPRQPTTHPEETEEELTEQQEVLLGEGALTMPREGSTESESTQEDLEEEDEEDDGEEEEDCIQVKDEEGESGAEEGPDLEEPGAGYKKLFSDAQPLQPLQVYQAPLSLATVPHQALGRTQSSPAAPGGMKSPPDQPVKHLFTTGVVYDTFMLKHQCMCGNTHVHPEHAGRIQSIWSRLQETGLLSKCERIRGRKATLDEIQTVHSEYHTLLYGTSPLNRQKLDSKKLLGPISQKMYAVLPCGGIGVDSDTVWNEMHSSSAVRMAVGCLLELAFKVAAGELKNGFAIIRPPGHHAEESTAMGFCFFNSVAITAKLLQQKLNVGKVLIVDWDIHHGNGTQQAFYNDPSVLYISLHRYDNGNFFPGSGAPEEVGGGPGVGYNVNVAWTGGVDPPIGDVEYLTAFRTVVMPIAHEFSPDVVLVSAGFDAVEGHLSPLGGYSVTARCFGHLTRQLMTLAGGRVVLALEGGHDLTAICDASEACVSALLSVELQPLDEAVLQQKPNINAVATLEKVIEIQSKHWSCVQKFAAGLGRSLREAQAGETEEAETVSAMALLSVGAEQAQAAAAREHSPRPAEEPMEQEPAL
Sequence of Histone deacetylase 3 (O15379 whole entry): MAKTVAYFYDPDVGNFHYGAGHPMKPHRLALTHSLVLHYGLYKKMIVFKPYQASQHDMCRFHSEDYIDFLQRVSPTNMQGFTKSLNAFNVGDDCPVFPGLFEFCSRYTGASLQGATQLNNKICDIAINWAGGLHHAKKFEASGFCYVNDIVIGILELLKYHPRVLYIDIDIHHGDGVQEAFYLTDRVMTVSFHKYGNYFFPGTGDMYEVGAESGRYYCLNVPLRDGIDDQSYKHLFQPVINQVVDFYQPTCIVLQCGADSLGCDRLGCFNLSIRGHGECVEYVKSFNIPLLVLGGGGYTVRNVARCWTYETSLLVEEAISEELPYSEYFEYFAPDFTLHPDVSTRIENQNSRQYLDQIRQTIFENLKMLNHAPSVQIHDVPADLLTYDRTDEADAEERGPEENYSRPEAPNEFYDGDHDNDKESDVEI
Sequence of Histone deacetylase 1 (Q13547 whole entry): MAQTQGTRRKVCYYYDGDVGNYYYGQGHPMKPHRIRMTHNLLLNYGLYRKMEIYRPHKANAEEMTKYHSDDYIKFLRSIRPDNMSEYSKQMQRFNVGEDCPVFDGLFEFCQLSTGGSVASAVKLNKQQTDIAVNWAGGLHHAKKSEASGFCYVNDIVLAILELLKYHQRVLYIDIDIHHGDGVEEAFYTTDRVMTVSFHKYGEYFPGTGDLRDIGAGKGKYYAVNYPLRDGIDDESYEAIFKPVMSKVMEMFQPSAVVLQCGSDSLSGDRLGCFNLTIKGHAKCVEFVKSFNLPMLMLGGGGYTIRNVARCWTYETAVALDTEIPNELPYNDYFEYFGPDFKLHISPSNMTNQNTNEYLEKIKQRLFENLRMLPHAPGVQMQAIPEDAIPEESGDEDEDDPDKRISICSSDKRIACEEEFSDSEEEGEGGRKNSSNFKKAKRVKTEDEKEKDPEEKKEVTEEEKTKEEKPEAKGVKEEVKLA

IC50 (Histone deacetylase 5) [µM] | IC50 (Histone deacetylase 1) [µM] | IC50 (Histone deacetylase 4) [µM] | IC50 [1] [µM] | IC50 (Histone deacetylase 3) [µM] | IC50 (Histone deacetylase 11) [µM] | IC50 (HCT-116) [µM] | IC50 (Histone deacetylase 8) [µM] | IC50 (Histone deacetylase 9) [µM] | SMILES | Activity (IGROV-1) [%]
> 100 | 60.1 | > 100 | 16.7 | > 100 | 38.1 | 1.8 | 30.6 | > 100 | COc1ccc(-c2ccc(/C=C/C=C/C(=O)NO)cc2)cc1C12CC3CC(CC(C3)C1)C2 | 52
> 100 | > 100 | > 100 | 3.26 | > 100 | > 100 | 2.4 | 1.56 | > 100 | COc1ccc(-c2ccc(/C=C/C=C/C(=O)NO)cc2)cc1 | 91
